Calls of active or inactive are those of the source. No cut-off for these calls is given here.
Tests used:
Nociceptin receptor [1] = target: T1, Nociceptin receptor (Homo sapiens, UniProt P41146); test: Displacement of [125I][Tyr14]nociceptin from human cloned NOP receptor expressed in CHO cells; type: cell-based
Mu-type opioid receptor [2] = target: T2, Mu-type opioid receptor (Homo sapiens, UniProt P35372); test: Displacement of [3H]diprenorphine from human mu opioid receptor expressed in CHO cells; type: cell-based
T2 sequence (P35372 whole entry): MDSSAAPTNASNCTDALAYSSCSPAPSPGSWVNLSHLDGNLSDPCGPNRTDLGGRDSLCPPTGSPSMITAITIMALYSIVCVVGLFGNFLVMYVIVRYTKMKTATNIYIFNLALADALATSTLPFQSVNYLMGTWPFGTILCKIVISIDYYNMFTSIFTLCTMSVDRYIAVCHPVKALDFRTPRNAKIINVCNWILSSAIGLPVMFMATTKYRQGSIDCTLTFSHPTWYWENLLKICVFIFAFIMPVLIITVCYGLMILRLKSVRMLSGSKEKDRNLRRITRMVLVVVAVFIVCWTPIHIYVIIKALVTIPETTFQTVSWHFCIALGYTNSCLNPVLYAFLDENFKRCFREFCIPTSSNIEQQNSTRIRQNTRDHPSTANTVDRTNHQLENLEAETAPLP

Nociceptin receptor [3] = target: T1, Nociceptin receptor; test: Agonist activity at human NOP assessed as stimulation of GDP-induced [35S]GTPgammaS binding; type: functional
Summary of the method: (§1)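 Functional agonism measured as enhancement of [35S]GTPγS binding in the presence of GDP, using membranes from cells transfected with the receptor. Values are means of 2–3 experiments.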

Mu-type opioid receptor [4] = target: T2, Mu-type opioid receptor; test: Binding affinity to human mu opioid assessed as stimulation of GDP-induced [35S]GTPgammaS binding at 10 uM; type: functional
Summary of the method: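 Agonist function read as enhancement of [35S]GTPγS binding to receptor-expressing membranes in the presence of GDP. Percent stimulation is given at 10 µM test compound. Values are means of at least 2–3 experiments.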

[5] = target: T3, Nuclear receptor subfamily 1 group I member 2 (Homo sapiens, UniProt O75469); test: Activity at human PXR assessed as induction of CYP3A4 activity in human hepatocytes at 1 uM relative to rifampicin; type: cell-based, Hepatocyte
T3 sequence (O75469 whole entry): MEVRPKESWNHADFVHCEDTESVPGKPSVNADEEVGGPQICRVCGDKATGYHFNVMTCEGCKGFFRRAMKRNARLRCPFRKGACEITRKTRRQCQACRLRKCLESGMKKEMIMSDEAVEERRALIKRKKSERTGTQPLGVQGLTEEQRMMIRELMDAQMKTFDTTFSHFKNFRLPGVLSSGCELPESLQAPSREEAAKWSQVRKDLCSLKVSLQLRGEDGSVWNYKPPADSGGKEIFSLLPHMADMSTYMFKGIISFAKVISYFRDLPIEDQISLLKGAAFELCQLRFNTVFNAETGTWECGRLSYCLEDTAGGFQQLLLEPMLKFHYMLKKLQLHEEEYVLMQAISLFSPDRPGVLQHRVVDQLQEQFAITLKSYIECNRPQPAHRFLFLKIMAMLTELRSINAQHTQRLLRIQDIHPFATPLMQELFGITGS

Mu-type opioid receptor [6] = target: T2, Mu-type opioid receptor; test: Agonist activity at human mu opioid assessed as stimulation of GDP-induced [35S]GTPgammaS binding; type: functional; summary of the method: as §1
Nociceptin receptor [7] = target: T1, Nociceptin receptor; test: Agonist activity at human NOP assessed as stimulation of GDP-induced [35S]GTPgammaS binding at 10 uM; type: functional
Summary of the method: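 Functional agonism measured as enhancement of [35S]GTPγS binding in the presence of GDP, using membranes from cells transfected with the receptor. […] Values are means of 2–3 experiments.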

[8] = target: Kappa-type opioid receptor (Homo sapiens, UniProt P41145); test: Displacement of [3H]diprenorphine from human kappa opioid receptor expressed in CHO cells; type: cell-based
Sequence of Kappa-type opioid receptor (P41145 whole entry): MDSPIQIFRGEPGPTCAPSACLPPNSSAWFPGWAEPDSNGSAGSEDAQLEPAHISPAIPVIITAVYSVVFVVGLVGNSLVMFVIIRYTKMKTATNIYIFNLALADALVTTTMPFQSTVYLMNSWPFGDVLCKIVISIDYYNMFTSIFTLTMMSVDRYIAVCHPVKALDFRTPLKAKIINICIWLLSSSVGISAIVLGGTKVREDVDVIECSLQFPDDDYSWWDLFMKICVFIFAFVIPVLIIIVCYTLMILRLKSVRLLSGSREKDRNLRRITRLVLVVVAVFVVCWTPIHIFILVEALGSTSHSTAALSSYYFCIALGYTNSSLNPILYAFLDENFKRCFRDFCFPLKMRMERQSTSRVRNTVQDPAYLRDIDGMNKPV

[9] = target: Delta-type opioid receptor (Homo sapiens, UniProt P41143); test: Displacement of [3H]diprenorphine from human delta opioid receptor expressed in CHO cells; type: cell-based
Sequence of Delta-type opioid receptor (P41143 whole entry): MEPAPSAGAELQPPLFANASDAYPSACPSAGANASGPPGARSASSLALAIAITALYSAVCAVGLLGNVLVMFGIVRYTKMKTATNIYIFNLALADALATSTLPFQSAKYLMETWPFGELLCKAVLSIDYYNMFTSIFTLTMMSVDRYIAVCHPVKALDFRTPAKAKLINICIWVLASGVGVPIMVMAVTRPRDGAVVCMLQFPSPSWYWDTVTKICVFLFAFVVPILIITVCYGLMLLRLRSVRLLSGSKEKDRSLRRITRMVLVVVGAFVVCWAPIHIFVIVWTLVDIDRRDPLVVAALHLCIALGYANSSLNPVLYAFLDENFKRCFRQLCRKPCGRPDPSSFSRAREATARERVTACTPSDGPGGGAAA

Cavia porcellus [10] = test: Antitussive activity against capsaicin-induced cough in po dosed Hartley guinea pig model after 2 hrs; type: functional
Rattus norvegicus = test: Anxiolytic activity in po dosed CD rats assessed as suppression of conditioned paw licking administered twice per day for 14 days measured after 2 hrs of last dose; type: functional
Cavia porcellus [11] = organism: Cavia porcellus; test: Anxiolytic activity in Dunkin-Hartley guinea pig pup assessed as reduction in number of vocalization produced due to separation measured after 2 hrs; type: functional
Cavia porcellus [12] = test: Antitussive activity against capsaicin-induced cough in po dosed Hartley guinea pig model after 2 hrs in presence J113397; type: functional, organism-based
Cavia porcellus [13] = test: Antitussive activity against capsaicin-induced cough in po dosed Hartley guinea pig model after 2 hrs in presence naltrexone; type: functional, organism-based
Cavia porcellus [14] = test: Antitussive activity against capsaicin-induced cough in po dosed Hartley guinea pig model after 2 hrs in presence naloxone; type: functional, organism-based

T1 sequence (P41146 whole entry): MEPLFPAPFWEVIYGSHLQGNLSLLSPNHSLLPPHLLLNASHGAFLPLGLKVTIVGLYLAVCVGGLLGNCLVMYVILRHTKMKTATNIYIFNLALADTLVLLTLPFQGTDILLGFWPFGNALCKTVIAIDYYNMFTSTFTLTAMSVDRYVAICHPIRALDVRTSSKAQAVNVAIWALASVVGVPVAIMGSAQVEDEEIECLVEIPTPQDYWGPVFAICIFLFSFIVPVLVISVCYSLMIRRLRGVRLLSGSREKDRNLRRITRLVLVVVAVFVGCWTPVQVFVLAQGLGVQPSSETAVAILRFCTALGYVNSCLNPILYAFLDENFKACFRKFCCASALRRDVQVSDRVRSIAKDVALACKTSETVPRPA

Compound	Ki (Nociceptin receptor [1]) [nM]	Ki (Mu-type opioid receptor [2]) [nM]	other results
COc1ccc(CC2(O)CC3CCC(C2)N3C(c2ccccc2Cl)c2ccc(C)cc2Cl)nc1 (stereo not given)	13	384	EC50 (Nociceptin receptor [3]): 90 nM; Activity (Mu-type opioid receptor [4]): 31%
CNC(=O)C1(c2ccccc2)CC2CCC(C1)N2C(c1ccccc1Cl)c1ccccc1Cl (stereo not given)	4.9	50	Ratio [5]: 1.29
OC1(c2cncs2)CC2CCC(C1)N2C(c1ccccc1Cl)c1ccccc1Cl (stereo in doubt; 12b)	3000		
NC(=O)C1(c2ccc(Cl)cc2)CC2CCC(C1)N2C(c1ccccc1Cl)c1ccccc1Cl (stereo not given)	31	55	Ratio [5]: 0.05
CC(C)NC(=O)C1(c2ccccc2)CC2CCC(C1)N2C(c1ccccc1Cl)c1ccccc1Cl (stereo not given)	10	333	Ratio [5]: 2.21
O=C(O)C1(c2ccccc2)CC2CCC(C1)N2C(c1ccccc1Cl)c1ccccc1Cl (stereo not given)	3	123	
COC1(c2ccccc2)CC2CCC(C1)N2C(c1ccccc1Cl)c1ccccc1Cl (stereo not given)	8	636	EC50 (Nociceptin receptor [3]): 50 nM; EC50 (Mu-type opioid receptor [6]): 545 nM
Cc1ccc(C(c2ccccc2Cl)N2C3CCC2CC(O)(C2=NCCCN2)C3)c(Cl)c1 (stereo not given)	3	622	EC50 (Nociceptin receptor [3]): 62 nM; Activity (Mu-type opioid receptor [4]): 29%
FCC1(c2ccccc2)CC2CCC(C1)N2C(c1ccccc1Cl)c1ccccc1Cl (stereo not given)	3150		
NC1(c2ccccc2)CC2CCC(C1)N2C(c1ccccc1Cl)c1ccccc1Cl (stereo not given)	4	458	EC50 (Nociceptin receptor [3]): 76 nM; EC50 (Mu-type opioid receptor [6]): 4520 nM
Cc1ccc(C(c2ccccc2Cl)N2C3CCC2CC(O)(C2CCCN2Cc2ccccc2)C3)c(Cl)c1 (stereo not given)	14	1550	
C[C@@H]1CN(C(c2ccccc2)c2ccccc2)CC[C@@]1(O)c1ccccc1	142	738	Activity (Nociceptin receptor [7]): 70%
OC1(c2ccccc2)CC2CCC(C1)N2C(c1ccccc1Cl)c1ccccc1Cl (stereo not given)	3.4	22	EC50 (Mu-type opioid receptor [6]): 337 nM; Ki [8]: 109 nM; Ki [9]: 3.14 µM; ED50 (Cavia porcellus [10]): 0.4 mg/kg; ED50 (Rattus norvegicus): 1.4 mg/kg; ED50 (Cavia porcellus [11]): 0.4 mg/kg; Activity (Cavia porcellus [12]): inactive; Activity (Cavia porcellus [13]): Active; Activity (Cavia porcellus [14]): Active
NC(=O)C1(c2ccc(OC(F)(F)F)cc2)CC2CCC(C1)N2C(c1ccccc1Cl)c1ccccc1Cl (stereo not given)	285		Ratio [5]: 0.1
OC1(c2cncs2)CC2CCC(C1)N2C(c1ccccc1Cl)c1ccccc1Cl (stereo in doubt; 11b)	19	1490	
COC(=O)NC1(c2ccccc2)CC2CCC(C1)N2C(c1ccccc1Cl)c1ccccc1Cl (stereo not given)	6	576	EC50 (Nociceptin receptor [3]): 54 nM; EC50 (Mu-type opioid receptor [6]): 782 nM
C[C@H]1CN(C(c2ccccc2)c2ccccc2)CC[C@@]1(O)c1ccccc1	1570		
CC(O)CNC(=O)C1(c2ccccc2)CC2CCC(C1)N2C(c1ccccc1Cl)c1ccccc1Cl (stereo not given)	11	57	Ratio [5]: 2.38
Cc1ccc(C(c2ccccc2Cl)N2C3CCC2CC(O)(c2ccncn2)C3)c(Cl)c1 (stereo not given)	5.2	535	EC50 (Nociceptin receptor [3]): 50 nM; EC50 (Mu-type opioid receptor [6]): 1690 nM
CNC(=O)NC1(c2ccccc2)CC2CCC(C1)N2C(c1ccccc1Cl)c1ccccc1Cl (stereo not given)	2	27	
OC1CC2CCC(C1)N2C(c1ccccc1Cl)c1ccccc1Cl (stereo in doubt; 11a)	198		
OC1CC2CCC(C1)N2C(c1ccccc1Cl)c1ccccc1Cl (stereo in doubt; 12a)	1090		
